From ChEMBL document CHEMBL4732060, “Cytotoxic triterpenoid-safirinium conjugates target the endoplasmic reticulum” (Eur J Med Chem, 2021)
Calls of active or inactive are those of the source. The rule behind the calls is not given here.

What was measured:
A-375 [1] = assay: Cytotoxicity against human A-375 cells assessed as reduction in cell viability upto 30 uM measured after 72 hrs by SRB assay; assay type: functional, cell-based; conditions: dose microM <=30, time 72.0 hrs
In short: (§1)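 Sulforhodamine B assay on human tumour lines A375 (epithelial melanoma), HT29 (colorectal adenocarcinoma), MCF-7 (breast adenocarcinoma), A2780 (ovarian carcinoma) and FaDu (squamous cell carcinoma). Non-malignant NIH 3T3 (mouse fibroblasts) and HEK293 (human embryonic kidney) cells were also tested. EC50 values are given as mean ± standard mean error.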

A-375 [2] = assay: Cytotoxicity against human A-375 cells assessed as reduction in cell viability measured after 72 hrs by SRB assay; assay type: functional, cell-based; conditions: A-375, 72 h
HT-29 [3] = assay: Cytotoxicity against human HT-29 cells assessed as reduction in cell viability upto 30 uM measured after 72 hrs by SRB assay; assay type: functional, cell-based; conditions: dose microM <=30, time 72.0 hrs; in short: as §1
HT-29 [4] = assay: Cytotoxicity against human HT-29 cells assessed as reduction in cell viability measured after 72 hrs by SRB assay; assay type: functional, cell-based; conditions: HT-29, 72 h
MCF7 [5] = assay: Cytotoxicity against human MCF7 cells assessed as reduction in cell viability upto 30 uM measured after 72 hrs by SRB assay; assay type: functional, cell-based; conditions: dose microM <=30, time 72.0 hrs; in short: as §1
MCF7 [6] = assay: Cytotoxicity against human MCF7 cells assessed as reduction in cell viability measured after 72 hrs by SRB assay; assay type: functional, cell-based; conditions: MCF7, 72 h
A2780 [7] = assay: Cytotoxicity against human A2780 cells assessed as reduction in cell viability upto 30 uM measured after 72 hrs by SRB assay; assay type: functional, cell-based; conditions: dose microM <=30, time 72.0 hrs; in short: as §1
A2780 [8] = assay: Cytotoxicity against human A2780 cells assessed as reduction in cell viability measured after 72 hrs by SRB assay; assay type: functional, cell-based; conditions: A2780, 72 h
FaDu [9] = assay: Cytotoxicity against human FaDu cells assessed as reduction in cell viability upto 30 uM measured after 72 hrs by SRB assay; assay type: functional, cell-based; conditions: dose microM <=30, time 72.0 hrs; in short: as §1
FaDu [10] = assay: Cytotoxicity against human FaDu cells assessed as reduction in cell viability measured after 72 hrs by SRB assay; assay type: functional, cell-based
NIH3T3 [11] = assay: Cytotoxicity against mouse NIH3T3 cells assessed as reduction in cell viability upto 30 uM measured after 72 hrs by SRB assay; assay type: cell-based; conditions: nih3t3, 72 h; in short: as §1
NIH3T3 [12] = assay: Cytotoxicity against mouse NIH3T3 cells assessed as reduction in cell viability measured after 72 hrs by SRB assay; assay type: cell-based; conditions: NIH3T3, 72 h; in short: as §1
HEK293 [13] = assay: Cytotoxicity against human HEK293 cells assessed as reduction in cell viability upto 30 uM measured after 72 hrs by SRB assay; assay type: cell-based; conditions: hek293, 72 h; in short: as §1
[14] = Drug uptake in human A-375 cells measured after 24 hrs by fluorescence imaging analysis; assay type: ADME, cell-based; conditions: a-375, 24 h
In short: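 Fluorescence imaging of cells after a prolonged 24 h incubation with compound, to judge entry into the cells.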

HEK293 [15] = assay: Cytotoxicity against human HEK293 cells assessed as reduction in cell viability measured after 72 hrs by SRB assay; assay type: ADME, cell-based; conditions: HEK293, 72 h
[16] = Drug uptake in Mitochondria of human A-375 cells at 5.4 uM measured after 12 hrs by Mito-tracker based fluorescence imaging analysis; assay type: ADME; conditions: a-375, 12 h
[17] = Drug uptake in endoplasmic reticulum of human A-375 cells at 5.4 uM measured after 12 hrs by ER-tracker based fluorescence imaging analysis; assay type: ADME, subcellular; conditions: a-375, 12 h
In short: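 Living A375 cells were incubated with compound for 12 h, co-stained with ER-Tracker, and imaged by fluorescence microscopy. Compound, tracker and merged channels were compared for localisation in the endoplasmic reticulum.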

SMILES | Activity (A-375 [1]) | EC50 (A-375 [2]) [µM] | Activity (HT-29 [3]) | EC50 (HT-29 [4]) [µM] | Activity (MCF7 [5]) | EC50 (MCF7 [6]) [µM] | Activity (A2780 [7]) | EC50 (A2780 [8]) [µM] | Activity (FaDu [9]) | EC50 (FaDu [10]) [µM] | Activity (NIH3T3 [11]) | EC50 (NIH3T3 [12]) [µM] | Activity (HEK293 [13]) | Drug uptake [14] | EC50 (HEK293 [15]) [µM] | Drug uptake [16] | Drug uptake [17]
CC1=CC(C)=C(C(=O)[O-])C2=N[N+]3(CCCCC3)CN12 | inactive | > 30 | inactive | > 30 | inactive | > 30 | inactive | > 30 | inactive | > 30 | Non-Toxic | > 30 | Non-Toxic | Not Active | – | – | –
C=C(C)[C@@H]1CC[C@]2(C(=O)N3CCN(C(=O)C4=C(C)C=C(C)N5C[N+](CCCCCCCCCCCC)(CCCCCCCCCCCC)N=C45)CC3)CC[C@]3(C)[C@H](CC[C@@H]4[C@@]5(C)CC[C@H](OC(C)=O)C(C)(C)[C@@H]5CC[C@]43C)[C@@H]12 | – | 16.8 | – | 24.9 | – | 15.7 | – | 11 | – | 10.7 | – | > 30 | – | – | 13.3 | – | –
C=C(C)[C@@H]1CC[C@]2(C(=O)N3CCN(C(=O)C4=Cc5ccccc5N5C[N+](CC)(CC)N=C45)CC3)CC[C@]3(C)C(=CC[C@@H]4[C@@]5(C)CC[C@H](OC(C)=O)C(C)(C)[C@@H]5CC[C@]43C)[C@H]12 | – | 20.8 | – | 27 | – | 18.1 | – | 14.1 | – | 28.2 | – | > 30 | – | – | 16.5 | – | –
CC1=CC(C)=C(C(=O)[O-])C2=N[N+]3(CCOCC3)CN12 | inactive | > 30 | inactive | > 30 | inactive | > 30 | inactive | > 30 | inactive | > 30 | Non-Toxic | > 30 | Non-Toxic | Not Active | – | – | –
CC1=CC(C)=C(C(=O)[O-])C2=N[N+]3(CCCC3)CN12 | inactive | > 30 | inactive | > 30 | inactive | > 30 | inactive | > 30 | inactive | > 30 | Non-Toxic | > 30 | Non-Toxic | Not Active | – | – | –
CCCCCC[N+]1(CCCCCC)CN2C(C)=CC(C)=C(C(=O)[O-])C2=N1 | inactive | > 30 | inactive | > 30 | inactive | > 30 | inactive | > 30 | inactive | > 30 | Non-Toxic | > 30 | Non-Toxic | Not Active | – | – | –
CC1=CC(C)=C(C(=O)[O-])C2=N[N+]3(CCN(C)CC3)CN12 | inactive | > 30 | inactive | > 30 | inactive | > 30 | inactive | > 30 | inactive | > 30 | Non-Toxic | > 30 | Non-Toxic | Not Active | – | – | –
CCCCCCCCCCCC[N+]1(CCCCCCCCCCCC)CN2C(C)=CC(C)=C(C(=O)[O-])C2=N1 | inactive | > 30 | inactive | > 30 | inactive | > 30 | inactive | > 30 | inactive | > 30 | Non-Toxic | > 30 | Non-Toxic | Not Active | – | – | –
C=C(C)[C@@H]1CC[C@]2(C(=O)NCCNC(=O)C3=Cc4ccccc4N4C[N+](CC)(CC)N=C34)CC[C@]3(C)C(=CC[C@@H]4[C@@]5(C)CC[C@H](OC(C)=O)C(C)(C)[C@@H]5CC[C@]43C)[C@H]12 | – | 18.6 | – | 26.8 | – | 17.6 | – | 18.3 | – | 12.3 | – | 17.4 | – | – | 13.6 | – | –
C=C(C)[C@@H]1CC[C@]2(C(=O)N3CCN(C(=O)C4=C(C)C=C(C)N5C[N+](CCCCCC)(CCCCCC)N=C45)CC3)CC[C@]3(C)[C@H](CC[C@@H]4[C@@]5(C)CC[C@H](OC(C)=O)C(C)(C)[C@@H]5CC[C@]43C)[C@@H]12.[Cl-] | – | 5.4 | – | 7.5 | – | 4.9 | – | 4.6 | – | 6 | – | 6.6 | – | – | 3 | Not Active | Active
CCCCCCCC[N+]1(CCCCCCCC)CN2C(C)=CC(C)=C(C(=O)[O-])C2=N1 | inactive | > 30 | inactive | > 30 | inactive | > 30 | inactive | > 30 | inactive | > 30 | Non-Toxic | > 30 | Non-Toxic | Not Active | – | – | –
CC[N+]1(CC)CN2C(C)=CC(C)=C(C(=O)[O-])C2=N1 | inactive | > 30 | inactive | > 30 | inactive | > 30 | inactive | > 30 | inactive | > 30 | Non-Toxic | > 30 | Non-Toxic | Not Active | – | – | –
CC1=CC(C)=C(C(=O)[O-])C2=N[N+](C)(C)CN12 | inactive | > 30 | inactive | > 30 | inactive | > 30 | inactive | > 30 | inactive | > 30 | Non-Toxic | > 30 | Non-Toxic | Not Active | – | – | –
CCN(CC)c1ccc2c(-c3ccccc3C(=O)O)c3ccc(=[N+](CC)CC)cc-3oc2c1 [RHODAMINE] | – | > 30 | – | > 30 | – | > 30 | – | > 30 | – | > 30 | – | > 30 | – | – | > 30 | – | –
